PfG6PD inh: PfG6PD (Plasmodium falciparum) enzyme inhibition | 350,000 compounds, 0.78% hits | inhibition, % at 20 µM | PfGluPho enzyme, NADPH resazurin-diaphorase fluorescence;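 active means inhibition reaching at least a set limit at 20 µM in the primary screen, cut at about 59% in these data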;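 further: 0% = DMSO wells with substrate and 100% = DMSO wells lacking glucose-6-phosphate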
ABHD5 PLIN5 PPI: blocks binding of human ABHD5 to perilipin-5. Q00G26+Q8WTS1. Split G. princeps luciferase complementation, luminescence, 4 h. inhibition, % at 4 µM. 360,000 compounds, 0.78% hits;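 active means inhibition above the mean inhibition across every tested compound plus 3 SD, cut at about 22% in these data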;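 further: 0% = DMSO only wells and the 100% control is not disclosed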
HKDC1 inhibitor: blocks human hexokinase HKDC1 activity; Q2TB90; recombinant HKDC1, G6PDH/diaphorase resazurin coupled fluorescence; inhibition, % at 20 µM; 340,000 compounds, 0.16% hits;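 active means inhibition above about 35% when tested at 20 µM, limit read from the data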;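 further: plate controls were DMSO wells with enzyme for no effect and DMSO wells lacking enzyme for full effect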
Target sequence (Q2TB90 whole entry, looked up): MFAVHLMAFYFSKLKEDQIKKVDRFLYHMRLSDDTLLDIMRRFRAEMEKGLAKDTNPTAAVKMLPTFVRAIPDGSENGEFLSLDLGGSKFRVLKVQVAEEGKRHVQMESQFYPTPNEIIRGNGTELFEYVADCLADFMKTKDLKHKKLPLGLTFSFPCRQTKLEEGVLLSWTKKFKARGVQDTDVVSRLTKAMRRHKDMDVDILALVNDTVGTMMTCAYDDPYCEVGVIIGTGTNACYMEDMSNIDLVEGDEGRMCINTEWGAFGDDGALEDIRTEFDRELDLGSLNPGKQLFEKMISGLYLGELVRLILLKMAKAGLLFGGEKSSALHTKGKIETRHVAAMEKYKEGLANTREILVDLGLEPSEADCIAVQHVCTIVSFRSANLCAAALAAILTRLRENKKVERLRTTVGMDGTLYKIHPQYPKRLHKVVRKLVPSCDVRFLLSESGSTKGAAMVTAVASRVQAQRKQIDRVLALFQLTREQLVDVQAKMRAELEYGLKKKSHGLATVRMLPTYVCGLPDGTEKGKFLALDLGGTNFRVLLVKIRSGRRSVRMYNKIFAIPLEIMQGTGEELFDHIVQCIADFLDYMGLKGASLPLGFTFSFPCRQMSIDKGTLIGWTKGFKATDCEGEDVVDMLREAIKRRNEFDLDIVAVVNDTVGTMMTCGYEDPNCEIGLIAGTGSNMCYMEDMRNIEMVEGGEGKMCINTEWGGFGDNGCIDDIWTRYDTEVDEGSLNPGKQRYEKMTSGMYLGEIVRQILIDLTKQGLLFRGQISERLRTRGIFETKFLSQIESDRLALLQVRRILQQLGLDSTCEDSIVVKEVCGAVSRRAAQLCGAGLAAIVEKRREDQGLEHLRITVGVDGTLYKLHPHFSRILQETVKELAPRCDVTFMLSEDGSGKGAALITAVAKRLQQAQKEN
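System: Recombinant HKDC1 hexokinase | Amount: HKDC1 at 5 µg/mL | Reagent: Glucose with 1 mM ATP | Doses: Single 20 µM dose | Incubation: Reaction time 90 min, room temperature, protected from light | Signal: Coupled resazurin fluorescence, excitation 525 nm, emission 613 nm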
Exocytosis inh: lytic granule exocytosis inhibition | inhibition, % at 10 µM | TALL-104 LAMP-1 surface exposure, flow cytometry; cells stimulated with thapsigargin and PMA | AID 651702 | 360,000 compounds, 0.66% hits;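 active means inhibition above about 55%, limit read from the data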
HKDC1 act conf2: confirmation of human HKDC1 activators | shares compounds with HKDC1 inhibitor | recombinant HKDC1, G6PDH/diaphorase resazurin fluorescence; hits give low values | inhibition, % at 20 µM | 740 compounds, 14% hits | AID 504708;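 active means inhibition at or below a set negative limit, negative inhibition meaning the enzyme was activated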
Active calls of the source: *; i = inactive; . = no result shown. Rows were chosen to be rich in hits. Some 2.2% of all compounds tested hit in one or more screens of this group.

SMILES	PfG6PD inh	ABHD5 PLIN5 PPI	HKDC1 inhibitor	Exocytosis inh	others
O=C(CSc1ccc(F)cc1)Nc1ccc(C2SCCS2)cc1	11.8	-10.4	-3.3	3.0
CC(Oc1ccc(-c2ccccc2)cc1)C(=O)N/N=C/c1cccnc1 (configuration not stated)	14.4	-2.0	-3.3	56.3*
CCCCC[C@@H](C)N1C[C@@H](COCc2ccccc2)Oc2cc(N3CC[C@@H](O)C3)ccc2S1(=O)=O	.	-7.2	.	-2.7
COc1cccc(C(=O)NN2C(=S)N(c3ccccc3)C(=O)C2CC(N)=O)c1 (configuration not stated)	-6.5	-5.2	-0.6	5.1
C=C1C(=O)C23CCC4C(C)(C(=O)OC)CCCC4(C)C2CCC1(O)C3 (configuration not stated)	57.0	72.0*	9.6	-6.6
Cc1csc2nc(SCC(=O)N3CCN(c4ccccc4)CC3)[nH]c(=O)c12	-12.4	0.1	7.1	1.3
COc1ccc(N/C=C2\CCOC2=O)cc1	-1.4	5.4	-7.4	-2.8
CCCOc1ccc(/C=N/NC(=S)Nc2ccccc2[N+](=O)[O-])c(O)c1	0.9	.	-48.5	.	HKDC1 act conf2=-47.6*
C[C@H](CO)N1C[C@H](C)[C@H](CN(C)Cc2cccc(O)c2)OCc2ccccc2-c2c(n(C)c3ccccc23)C1=O	0.8	2.5	.	-0.2
Oc1ccc2ccccc2c1C=NC1CCCCC1	23.9	-28.4	35.2*	6.5	HKDC1 act conf2=-8.4
CCN1CCN(c2cc(C)c3cc(NC(=S)N4CCN(c5ccccc5)CC4)ccc3n2)CC1	4.3	9.9	-0.5	56.4*
CCOC(=O)c1ccc(NC(=O)CSc2ccc(-c3ccccn3)nn2)cc1	47.1	4.1	37.2*	5.2	HKDC1 act conf2=31.3
COc1cc2c(cc1C1NC(=S)NC(C)=C1C(N)=O)CCCC2 (configuration not stated)	26.9	0.1	0.4	-1.2
CCN1C(=O)[C@@H]2[C@@H](c3ccc(-c4ccc(F)cc4)c(OC)c3)N3CCC[C@@]3(C(=O)OC)[C@@H]2C1=O	-1.3	1.8	-1.0	-4.5
CS(=O)(=O)c1ccc(C(=O)OCc2nnc(-c3ccc(Cl)cc3)o2)cc1[N+](=O)[O-]	19.2	12.4	27.1	59.7*
COC(=O)C1=C(C)N(c2ccc(S(N)(=O)=O)cc2)C(=O)C1	-1.6	-2.3	-7.0	1.4
CSc1nsc2nc(=O)c(/C=C3\C(C)=Nc4ccc(C)cc43)c(N)n12	-5.6	-6.4	8.5	78.3*
O=C(Nc1cccc(F)c1)C1CCCN(S(=O)(=O)c2cnc[nH]2)C1 (configuration not stated)	0.4	5.4	-3.0	-4.8
CCc1nnc(NC(=O)c2ccc(S(=O)(=O)N3CCc4ccccc4C3)cc2)s1	-20.2	-4.8	-6.2	2.2
Cc1cc(C)c(S(=O)(=O)c2ccccc2C)c(OCCN(C)C)n1	-1.3	0.9	-1.6	7.8
C#CCOCCOCCOCCNc1nc(N2CCN(C(=O)[C@H](Cc3ccc(O)cc3)n3cc([C@@H](N)C(C)CC)nn3)CC2)nc(N2CCN(C(=O)[C@H](Cc3cc4ccccc4[nH]3)n3cc([C@@H](N)C(C)CC)nn3)CC2)n1 (some centres not stated)	31.8	24.6*	4.7	9.4
COc1ccc(N(C(=O)CCl)C(C(=O)NCCc2ccccc2)c2cccs2)cc1Cl (configuration not stated)	-0.6	21.9	32.2	9.0	HKDC1 act conf2=21.3
O=C1NC(=S)S/C1=C\C=C\c1ccc([N+](=O)[O-])o1	33.8	18.4	38.2*	-9.9	HKDC1 act conf2=19.0
Cc1cc2c(=Cc3ccc(N(C)C)cc3)c3ccccc3n2[n+]1C	27.4	13.0	-3.9	4.8
CCCCC1CCC(C(=O)N(C)CC(=O)Nc2cccc(OC)c2)CC1 (configuration not stated)	3.7	-4.0	-2.4	-1.8
SMILES	PfG6PD inh	ABHD5 PLIN5 PPI	HKDC1 inhibitor	Exocytosis inh	others
O=C(CCl)N(c1ccc(Cl)cc1)c1c[nH]c2ccccc12	17.8	21.6	40.8*	18.4	HKDC1 act conf2=5.8
COC(=O)c1cc(=O)n(Cc2ccc(OC)cc2)c(=NCc2ccc(OC)cc2)s1	4.6	2.1	-43.4	1.7	HKDC1 act conf2=-16.1
CCOc1ccc(S(=O)(=O)N2CCOCC2)cc1NC(=O)CSCc1ccc(C)cc1	9.1	0.7	-1.5	-0.3
Cc1cc(C)c2sc(NNC(=O)c3ccc(S(=O)(=O)N4CCc5ccccc5C4)cc3)nc2c1	-30.9	29.6*	-25.4	-0.5
O=C(OCn1ncc(Cl)c(Cl)c1=O)c1ccc(C(F)(F)F)cc1	7.7	1.7	46.0*	43.7	HKDC1 act conf2=2.1
Cc1ccccc1NC(=S)N/N=C/c1ccc(O)cc1O	-22.6	-0.7	-41.6	2.3	HKDC1 act conf2=-11.9
CC(=O)c1ccc(NC(=O)c2ccc3nc(-c4ccco4)c(-c4ccco4)nc3c2)cc1	78.4*	17.1	41.4*	2.2
CCC(C)(C)NC(=O)C1CCC(CNS(=O)(=O)c2cccc3nsnc23)CC1 (configuration not stated)	-0.7	-9.8	51.3*	-1.0	HKDC1 act conf2=-11.5
CN(Cc1ccccc1)C1CCCN(C(=O)c2ccc(Cl)s2)C1 (configuration not stated)	7.9	-0.8	-1.2	1.6
O=C1C(Cl)=C(NCc2cccnc2)C(=O)c2ccccc21	-97.6	2.8	-45.3	-0.2	HKDC1 act conf2=-45.1*
O=C(NN=C1CCCCCCCCCCC1)c1cccc(S(=O)(=O)N2CCOCC2)c1	2.9	-5.3	3.0	-1.3
COc1ccc2[nH]c3c(N4CC(C)OC(C)C4)ncnc3c2c1 (configuration not stated)	37.8	.	3.3	.
CCOC(=O)c1cc2c(c(-c3ccccc3)n1)[C@H](CCO)N(S(=O)(=O)C(C)(C)C)C2	8.4	-14.3	1.9	-3.9
Cc1ccccc1N=C1NN=C(c2ccccc2F)CS1	7.7	-9.4	-46.8	3.3	HKDC1 act conf2=-40.3*
COc1ccc(/C=C/C=C2\NC(=S)NC2=O)cc1	-11.3	-2.7	-6.1	57.9*
COc1ccc(OC)c(S(=O)(=O)Nc2cccc3ccccc23)c1	13.4	-1.2	13.6	14.2
COc1ccccc1C1=NNC(=Nc2cccc(S(=O)(=O)N(C)C)c2)SC1	40.7	-21.9	-201.8	0.6	HKDC1 act conf2=-176.7*
N#CC1=C(c2ccccc2)/C(=C/c2ccccc2)OC1=O	12.0	14.0	25.2	66.0*
COc1ccc(S(=O)(=O)N2CCc3ccccc32)cc1C(=O)NCCc1ccccn1	10.6	1.9	-4.2	2.7
CCOc1ccc(C(=O)CC(C(=O)O)N2CCN(Cc3ccccc3)CC2)cc1 (configuration not stated)	-8.8	95.3*	0.2	-10.9
Cc1ccccc1Nc1nc(N)nc(CSc2nnc3sc4ccccc4n23)n1	35.1	1.2	35.9*	-1.1	HKDC1 act conf2=33.3
NC(=O)C1CCN(c2nc(-c3ccc4ccccc4c3)cs2)CC1	6.6	1.3	-7.2	-5.9
CCCc1[nH]n(-c2ccc(F)cc2)c(=O)c1C=Nc1ccc(C)cc1	-3.3	-4.5	4.0	-5.1
S=C(NN=C(c1ccccc1)c1ccccn1)N(Cc1ccccn1)Cc1ccccn1	47.0	-12.1	-46.0	2.2	HKDC1 act conf2=-59.4*
CC1CCN(S(=O)(=O)c2nnc(NC(=O)c3cccc([N+](=O)[O-])c3)s2)CC1	113.0*	-3.7	5.9	-4.1
CC(C)C[C@H](N)c1nnc(SCC(=O)Nc2ccc(Br)cc2)o1	-4.3	1.5	-6.7	-0.5
Oc1c(Br)cc(Br)cc1/C=N/c1nc2c(s1)CCCC2	80.1*	-2.8	37.4*	1.7	HKDC1 act conf2=-1.8
